Data set [1] concerns the target Prostaglandin G/H synthase 1 (Homo sapiens, UniProt P23219). In words: Inhibition of COX1 in human whole blood assessed as TXB2 biosynthesis after 24 hrs by EIA. Type of data set: tissue-based. In outline:
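IC50 taken from a four-parameter logistic fit of dose-response curves. Ratio is COX-1 IC50 / COX-2 IC50. Mean ± SEM, n = 3.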

Data set [2] concerns the target T1, Prostaglandin G/H synthase 2 (Homo sapiens, UniProt P35354).
T1 sequence (P35354 whole entry): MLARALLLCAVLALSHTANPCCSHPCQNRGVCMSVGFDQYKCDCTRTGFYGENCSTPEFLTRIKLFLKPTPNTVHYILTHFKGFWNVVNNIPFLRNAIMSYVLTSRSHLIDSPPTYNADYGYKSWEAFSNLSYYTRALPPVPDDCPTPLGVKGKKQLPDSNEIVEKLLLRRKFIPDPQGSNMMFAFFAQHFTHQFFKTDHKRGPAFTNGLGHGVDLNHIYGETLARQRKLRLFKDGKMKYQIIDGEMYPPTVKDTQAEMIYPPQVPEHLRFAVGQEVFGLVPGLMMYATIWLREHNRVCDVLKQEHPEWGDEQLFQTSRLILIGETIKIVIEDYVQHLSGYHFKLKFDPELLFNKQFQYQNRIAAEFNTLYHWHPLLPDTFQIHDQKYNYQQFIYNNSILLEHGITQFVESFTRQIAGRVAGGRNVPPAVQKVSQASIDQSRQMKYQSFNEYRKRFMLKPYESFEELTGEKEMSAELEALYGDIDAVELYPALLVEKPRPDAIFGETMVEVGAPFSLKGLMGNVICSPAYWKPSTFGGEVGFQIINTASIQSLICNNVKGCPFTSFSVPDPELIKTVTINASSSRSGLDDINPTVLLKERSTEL
As to the kind of experiment: Inhibition of COX2 in human whole blood assessed as PGE2 biosynthesis after 24 hrs by EIA. In kind it is tissue-based.

For another data set, the species on record is Homo sapiens. As to the kind of experiment: Selectivity ratio of IC50 for human COX1-derived TXB2 biosynthesis to IC50 for human COX2-derived PGE2 biosynthesis. In short, it runs like this: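 Human whole blood assay of COX-1- and COX-2-derived PG biosynthesis. IC50 taken from a four-parameter logistic fit of dose-response curves. Ratio is COX-1 IC50 / COX-2 IC50. Mean ± SEM, n = 3.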

Data set [3] concerns Rattus norvegicus. As to the kind of experiment: Toxicity in Wistar rat assessed as gastric lesion at 40 to 50 mg/kg, po. Type of data set: organism-based, Stomach. Further details: dose 40-50 mg/kg, route oral. As to conditions: in vivo. In outline:
(§1)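 Rats dosed orally (low or high dose); stomachs removed 8 h after dosing and scored for hemorrhagic damage to give a lesion index. Mean ± SEM, n = 3.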

In data set [4] the test system is Rattus norvegicus. In words: Antiinflammatory activity against Wistar rat assessed as decrease in gastric level of PGE2 at 40 to 50 mg/kg, po. In kind it is functional, organism-based. As to conditions: Stomach. In short, it runs like this: (§2)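 Rats dosed orally (low or high dose); stomachs removed 8 h later and gastric PGE₂ level measured by EIA. Mean ± SEM, n = 3, compared with vehicle.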

In data set [5] the test system is Rattus norvegicus. In words: Antiinflammatory activity in rat assessed as inhibition of carrageenan-induced paw edema at 10 mg/kg, po administered 1 hr before carrageenan challenge measured after 3 to 6 hrs. Type of data set: functional, organism-based. Details: dose 10 mg/kg. In outline:
(§3)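 Oral dosing of rats 1 h before intradermal injection of 1% carrageenan into the left hindpaw. Paw edema measured 3 h and 6 h after carrageenan. Mean ± SEM, n = 3-4, compared with vehicle.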
(The carrageenan paw model is a standard test of acute inflammation.)

A short description of data set [6]: Membrane permeabilization activity in calcein-loaded liposome assessed as calcein release at […] by fluorescence assay. As to conditions: artificial membrane. Type of data set: physicochemical. In outline:
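Calcein-loaded liposomes exposed to compound; release of self-quenched calcein into the medium read as a rise in fluorescence. Triton X-100 (10 μM) defined 100% permeabilization. Mean ± SEM, n = 3.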

Data set [7] concerns Rattus norvegicus. In words: Toxicity in Wistar rat assessed as gastric lesion at 52 to 65 mg/kg, po. As to conditions: in vivo. Further details: dose 52-65 mg/kg, route oral. Type of data set: organism-based, Stomach. In short, it runs like this: as §1
Data set [8] has as its system Rattus norvegicus. In words: Antiinflammatory activity against Wistar rat assessed as decrease in gastric level of PGE2 at 52 to 65 mg/kg, po. In kind it is functional, organism-based. As to conditions: Stomach. In outline: as §2
Data set [9] concerns Rattus norvegicus. As to the kind of experiment: Antiinflammatory activity in rat assessed as inhibition of carrageenan-induced paw edema at 13 mg/kg, po administered 1 hr before carrageenan challenge measured after 3 to 6 hrs. Type of data set: functional, organism-based. Further details: dose 13 mg/kg. In outline:
as §3

The subject of data set [10] is Rattus norvegicus. As to the kind of experiment: Toxicity in Wistar rat assessed as gastric lesion at 43 to 53 mg/kg, po. Type of data set: organism-based, Stomach. Details: dose 43-53 mg/kg, route oral. As to conditions: in vivo. In short, it runs like this:
as §1

Data set [11] has as its system Rattus norvegicus. In words: Antiinflammatory activity against Wistar rat assessed as decrease in gastric level of PGE2 at 43 to 53 mg/kg, po. In kind it is functional, organism-based. As to conditions: Stomach. In outline: as §2
The test system of data set [12] is Rattus norvegicus. As to the kind of experiment: Antiinflammatory activity in rat assessed as inhibition of carrageenan-induced paw edema at 11 mg/kg, po administered 1 hr before carrageenan challenge measured after 3 to 6 hrs. In kind it is functional, organism-based. Details: dose 11 mg/kg. In short, it runs like this:
as §3

The source made the active and inactive calls. The rule behind the calls is not given here.

A word on the IC50: it is the concentration that gives 50% inhibition.

Chain of Prostaglandin G/H synthase 1 (P23219 whole entry): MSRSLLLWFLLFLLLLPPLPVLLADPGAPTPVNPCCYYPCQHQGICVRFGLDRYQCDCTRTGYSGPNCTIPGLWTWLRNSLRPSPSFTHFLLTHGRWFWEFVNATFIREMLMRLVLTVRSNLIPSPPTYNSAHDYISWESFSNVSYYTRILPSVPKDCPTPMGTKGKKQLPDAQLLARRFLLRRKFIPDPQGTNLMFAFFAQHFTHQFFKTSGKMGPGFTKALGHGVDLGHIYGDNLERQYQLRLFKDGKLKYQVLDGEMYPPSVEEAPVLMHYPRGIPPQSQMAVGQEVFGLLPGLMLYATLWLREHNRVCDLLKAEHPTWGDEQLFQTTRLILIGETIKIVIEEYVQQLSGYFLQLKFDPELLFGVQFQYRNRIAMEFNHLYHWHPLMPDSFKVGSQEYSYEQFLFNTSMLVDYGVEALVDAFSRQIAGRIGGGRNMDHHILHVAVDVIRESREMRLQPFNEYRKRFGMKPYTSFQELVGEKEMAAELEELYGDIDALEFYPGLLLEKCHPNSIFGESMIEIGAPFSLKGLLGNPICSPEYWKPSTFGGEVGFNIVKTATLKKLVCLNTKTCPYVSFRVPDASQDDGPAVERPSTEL

With `CC(C(=O)[O-])c1ccc(CC2CCCC2=O)cc1.[Na+]` (stereo not drawn) [LOXOPROFEN SODIUM], the results for the 50% inhibitory concentration (IC50) in data set [1] and in [2] were 23.5 µM and 10.1 µM, respectively. The Ratio IC50 in the data set listed under Homo sapiens came to 2.5. The Activity entry is reported as “Toxic” with Rattus norvegicus [3] and “Active” in data set [6]. In addition, the outcome in the data set with Rattus norvegicus [4] and in the data set on Rattus norvegicus [5] was Active.

In the case of `CC(C(=O)O)c1ccc(C[C@H]2CCC[C@@H]2O)cc1F` (relative stereo), the IC50 in data set [1] turned out to be 0.6 µM; in data set [2], 3.1 µM. Besides, in the data set listed under Homo sapiens, the Ratio IC50 is 0.4.

`CC(C(=O)[O-])c1ccc(CC2CCCC2=O)cc1Br.[Na+]` (stereo not drawn) [BROMOLOXOPROFEN]: the IC50 was found to be 30.3 µM in [1] and 65.3 µM in data set [2]. Further, the Ratio IC50 in the data set listed under Homo sapiens came to 0.5. Moreover, the Activity result in the data set on Rattus norvegicus [7] was “Toxic”; in data set [6], “Not Active”. The result with Rattus norvegicus [8] and in the data set with Rattus norvegicus [9] was Active.

For the molecule `CC(C(=O)[O-])c1ccc(CC2CCCC2=O)cc1F.[Na+]` (stereo not drawn) [FLUORO LOXOPROFEN], the half-inhibitory concentration (IC50) in [1] worked out at 24.2 µM; in data set [2], 14.3 µM. In addition, in the data set filed under Homo sapiens, the Ratio IC50 is 2.5. The Activity entry in the data set with Rattus norvegicus [10] was “Toxic”; in data set [6] it was “Not Active”. Further, the result with Rattus norvegicus [11] and in the data set on Rattus norvegicus [12] was Active.

On to `CC(C(=O)O)c1ccc(C[C@@H]2CCC[C@@H]2O)cc1F` (relative stereo), for which the IC50 in data set [1] is 7.7 µM; in data set [2], 48 µM. The Ratio IC50 in the data set listed under Homo sapiens was 0.2.

Consider `CC(C(=O)O)c1ccc(C[C@@H]2CCC[C@@H]2O)cc1Br` (relative stereo), for which the IC50 in data set [1] came to 7.2 µM; in [2], 34 µM. The Ratio IC50 in the data set listed under Homo sapiens is 0.2.

On to `CC(C(=O)O)c1ccc(C[C@H]2CCC[C@@H]2O)cc1Br` (relative stereo), for which the half-inhibitory concentration (IC50) is 2.2 µM in data set [1] and 8.5 µM in data set [2]. The Ratio IC50 in the data set filed under Homo sapiens was found to be 0.3.

These data come from ChEMBL document CHEMBL1275375, “Properties and synthesis of 2-{2-fluoro (or bromo)-4-[(2-oxocyclopentyl)methyl]phenyl}propanoic acid: nonsteroidal anti-inflammatory drugs with low membrane permeabilizing and gastric lesion-producing activities” (J Med Chem, 2010).
